Assay results: ChEMBL document CHEMBL1137984, “Structure-activity relationship of heterobase-modified 2'-C-methyl ribonucleosides as inhibitors of hepatitis C virus RNA replication” (J Med Chem, 2004)

Key:
[1] = Cmax value in rats; type: ADME, organism-based; conditions: rat, in vivo
Procedure, shortened: (§1)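 Male CRL rats; single intravenous dose of 1.0 mg/kg (N = 2) and oral dose at […] (N = 3). Plasma sampled and analysed by a method described earlier; clearance, half-life, Cmax, Tmax and %F derived from plasma levels.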

[2] = Half-life in rats; type: ADME; conditions: rat, in vivo; procedure, shortened: as §1
[3] = Cytotoxicity against HB-1 cells in an MTS-based assay; type: functional; conditions: HB1
[4] = Oral bioavailability in rat; type: ADME, organism-based; conditions: in vivo; procedure, shortened: as §1
Nucleic Acid = test: Inhibition of HCV RNA replication in a subgenomic bicistronic replicon assay in HB-1 cells; type: functional, cell-based, Hepacivirus hominis; conditions: Hepatitis C virus, HB1
Procedure, shortened: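 Subgenomic bicistronic HCV replicon in HB-1 cells; viral RNA quantified by in situ RNase protection assay after 24 h of nucleoside treatment. EC50 averaged over at least two independent potency determinations. Nucleosides purified by preparative RP-HPLC, purity generally >98%.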

[5] = Clearance in rats when administered at a dose of 1 mg/kg i.v. and […] p.o.; type: ADME, organism-based; parameters: dose 1 mg/kg; conditions: rat, in vivo, iv; procedure, shortened: as §1
[6] = Tmax value in rats; type: ADME; conditions: rat, in vivo; procedure, shortened: as §1
Hepatitis C virus = test: Compound was tested for the inhibition of HCV NS5B-mediated RNA synthesis; type: functional, Hepacivirus hominis
Procedure, shortened: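 Enzymatic activity of HCV NS5B Δ21 measured with nucleoside 5'-triphosphates as inhibitors, by an earlier protocol. Triphosphates purified by anion exchange, desalted by RP-HPLC, >90% pure, identity confirmed by MS. IC50 averaged over at least three separate determinations.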

Compound: C[C@@]1(O)[C@H](O)[C@@H](CO)O[C@H]1n1cc(F)c2c(N)ncnc21
- Cmax [1]: 600 nM
- half-life [2]: 306 min
- CC50 [3]: > 100 µM
- bioavailability [4]: 51%
- EC50 (Nucleic Acid): 0.07 µM
- Clearance [5]: 44 mL/min/kg
- Tmax [6]: 30 min

Compound: C[C@@]1(O)[C@H](O)[C@@H](CO)O[C@H]1n1cc(Cl)c2c(O)nc(N)nc21
- CC50 [3]: > 100 µM
- EC50 (Nucleic Acid): > 100 µM

Compound: C[C@@]1(O)[C@H](O)[C@@H](CO)O[C@H]1n1ccc2c(N)nccc21
- CC50 [3]: > 100 µM
- EC50 (Nucleic Acid): > 100 µM

Compound: C[C@@]1(O)[C@H](O)[C@@H](CO)O[C@H]1n1ccc2c(N)nc(N)nc21
- CC50 [3]: > 100 µM
- EC50 (Nucleic Acid): 100 µM

Compound: C[C@@]1(O)[C@H](O)[C@@H](CO)O[C@H]1n1cc(Cl)c2c(N)ncnc21
- CC50 [3]: ~50 µM
- EC50 (Nucleic Acid): 0.13 µM

Compound: C[C@@]1(O)[C@H](O)[C@@H](CO)O[C@H]1n1cc(Br)c2c(N)ncnc21
- CC50 [3]: 40 µM
- EC50 (Nucleic Acid): 0.24 µM

Compound: C[C@@]1(O)[C@H](O)[C@@H](CO)O[C@H]1n1ccc2c(O)nc(N)nc21
- CC50 [3]: > 100 µM
- EC50 (Nucleic Acid): > 100 µM

Compound: C[C@@]1(O)[C@H](O)[C@@H](CO)O[C@H]1n1cc(C(=O)O)c2c(N)ncnc21
- CC50 [3]: > 100 µM
- EC50 (Nucleic Acid): 70 µM

Compound: C[C@]1(O)C(n2cc(C#N)c3c(N)ncnc32)O[C@H](CO)[C@H]1O (stereo partly drawn)
- CC50 [3]: ~50 µM
- EC50 (Nucleic Acid): 3.1 µM

Compound: C[C@]1(O)C(n2cc(C(N)=O)c3c(N)ncnc32)O[C@H](CO)[C@H]1O (stereo partly drawn)
- CC50 [3]: ~33 µM
- EC50 (Nucleic Acid): 0.08 µM

Compound: C[C@@]1(O)[C@H](O)[C@@H](CO)O[C@H]1n1ncc2c(N)ncnc21
- CC50 [3]: > 100 µM
- EC50 (Nucleic Acid): > 100 µM

Compound: Cc1cn([C@@H]2O[C@H](CO)[C@@H](O)[C@@]2(C)O)c2ncnc(N)c12
- CC50 [3]: > 100 µM
- EC50 (Nucleic Acid): 34 µM

Compound: C[C@@]1(O)[C@H](O)[C@@H](CO)O[C@H]1n1ccc2c(N)nc(F)nc21
- CC50 [3]: > 100 µM
- EC50 (Nucleic Acid): 100 µM

Compound: C[C@@]1(O)[C@H](O)[C@@H](CO)O[C@H]1n1cnc2c(N)ncnc21
- IC50 (Hepatitis C virus): 1.9 µM
- half-life [2]: 18 min
- CC50 [3]: > 100 µM
- bioavailability [4]: 0%
- EC50 (Nucleic Acid): 0.26 µM
- Clearance [5]: > 200 mL/min/kg

Compound: C[C@@]1(O)[C@H](O)[C@@H](CO)O[C@H]1n1cnc2c(=O)[nH]c(N)nc21 [2'-B-METHYL-GUANOSINE]
- IC50 (Hepatitis C virus): 0.13 µM
- CC50 [3]: > 100 µM
- bioavailability [4]: 85%
- EC50 (Nucleic Acid): 3.5 µM

Compound: C[C@@]1(O)[C@H](O)[C@@H](CO)O[C@H]1n1ccc2c(N)ncnc21 [BETA-2'-C-METHYL-7-DEAZA-ADENOSINE]
- CC50 [3]: > 100 µM
- EC50 (Nucleic Acid): 0.25 µM
